From ChEMBL document CHEMBL1122013, “Inhibitors of gastric acid secretion: 3,4-diamino-1,2,5-thiadiazole 1-oxides and 1,1-dioxides as urea equivalents in a series of histamine H2-receptor antagonists” (J Med Chem, 1982)
Several values for one entry are separate records, joined by “and”; a condition that tells them apart may be missing. Equal entries are not always repeated.

Columns and labels:
[1] = Slope value of the compound
[2] = Ratio (po/iv) value of the compound; format: functional
Canis familiaris [3] = test: Inhibition of acid output in dogs (iv); format: functional; conditions: Canis lupus familiaris
How it was run: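 Dogs with gastric fistula under histamine stimulation. The compound is dissolved in aqueous vehicle with 1 equiv of HCl. It is given orally (po), or intravenously (iv) immediately before histamine. Acid secretion is measured over the period of maximum effect, 0-30 min after histamine. ED50 and confidence limits come from analysis of variance over four dose levels, with 3-5 dogs per dose.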

Canis familiaris [4] = test: Inhibition of acid output in dogs (po); format: functional; conditions: Canis lupus familiaris
How it was run: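 Dogs with a gastric fistula, stimulated with histamine, were dosed orally with compound solubilized in aqueous vehicle containing 1 equiv of HCl. Gastric secretion was measured over the period of maximum effectiveness (0-30 min after histamine). ED50 and confidence limits came from analysis of variance across four dose levels with 3-5 dogs per dose.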

[5] = target: Histamine H2 receptor (Cavia porcellus) (UniProt P47747); test: In vitro inhibition of Histamine H2 receptor by measuring its ability to block dimaprit-stimulated chronotropic response of guinea pig atrium strips; format: tissue-based; conditions: Cardiac atrium
Histamine H2 receptor = Histamine H2 receptor (Cavia porcellus, UniProt P47747); test: In vitro inhibition of Histamine H2 receptor by measuring its ability to block the histamine-stimulated adenylate cyclase of guinea pig hippocampal homogenate; format: tissue-based, Hippocampus
[6] = target: Histamine H2 receptor (Cavia porcellus) (UniProt P47747); conditions: Cardiac atrium

Sequence of Histamine H2 receptor (Cavia porcellus) (P47747 whole entry): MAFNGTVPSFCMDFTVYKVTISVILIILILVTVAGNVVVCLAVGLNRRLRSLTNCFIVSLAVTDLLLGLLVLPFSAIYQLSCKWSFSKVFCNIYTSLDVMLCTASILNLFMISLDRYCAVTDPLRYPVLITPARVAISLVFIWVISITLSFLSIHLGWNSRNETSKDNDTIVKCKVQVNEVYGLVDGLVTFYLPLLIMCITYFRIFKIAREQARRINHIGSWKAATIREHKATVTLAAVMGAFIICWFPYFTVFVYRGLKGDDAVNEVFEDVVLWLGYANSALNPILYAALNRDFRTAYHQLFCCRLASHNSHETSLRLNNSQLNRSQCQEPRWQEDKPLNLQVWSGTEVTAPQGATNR
Sequence of Histamine H2 receptor (P47747 whole entry): as above

SMILES | Slope [1] | Ratio [2] | ED50 (Canis familiaris [3]) [mg/kg] | ED50 (Canis familiaris [4]) [mg/kg] | -Log KB [5] | Ki (Histamine H2 receptor) [nM] | -Log KB [6]
CN(C)Cc1ccc(CSCCNC2=NS(=O)(=O)N=C2N)o1 | 1.3 and 0.53 |  |  |  |  |  | 
CN(C)Cc1ccc(CSCCNc2n[s+]([O-])nc2N)o1 (stereo not given) | 1.1 and 0.55 |  |  |  |  |  | 
CNc1n[s+]([O-])nc1NCCSCc1ccc(CN(C)C)o1 (stereo not given) | 1.03 | 6 | 0.05 | 0.3 | 7.85 |  | 
CN/C(=N\CCSCc1nc[nH]c1C)NC#N [CIMETIDINE] | 0.9 and 0.78 |  | 1.84 |  |  |  | 
Nc1n[s+]([O-])nc1NCCCOc1cccc(CN2CCCCC2)c1 (stereo not given) | 1.4 and 1.73 |  |  |  |  |  | 
CNC(=C[N+](=O)[O-])NCCSCc1ccc(CN(C)C)o1 [RANITIDINE] | 1.6 and 0.76 | 14 | 0.04 | 0.42 |  | 501 | 7.32
N=C(N)Nc1nc(CSCCNc2n[s+]([O-])nc2N)cs1 (stereo not given) | 0.85 |  |  |  | 8.17 |  | 
Cc1[nH]cnc1CSCCNc1n[s+]([O-])nc1N (stereo not given) | 0.85 |  |  |  | 5.98 |  | 
